KCNQ1 inh: inhibitors of human KCNQ1 channel, primary screen, cell-based, thallium flux, high-throughput | Potassium voltage-gated channel subfamily KQT member 1 (Homo sapiens), P51787 | CHO-K1 KCNQ1, FluxOR thallium flux fluorescence; active compounds read high | actives 1.3% (n = 310,000) | B-score at 10 µM;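 active = compounds whose thallium flux B-score, printed positive for inhibition, exceeds three library SD while starting fluorescence stays within three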;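 note: channel opened by potassium depolarization with thallium stimulus after 20 min compound exposure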
Target sequence (P51787 whole entry, looked up): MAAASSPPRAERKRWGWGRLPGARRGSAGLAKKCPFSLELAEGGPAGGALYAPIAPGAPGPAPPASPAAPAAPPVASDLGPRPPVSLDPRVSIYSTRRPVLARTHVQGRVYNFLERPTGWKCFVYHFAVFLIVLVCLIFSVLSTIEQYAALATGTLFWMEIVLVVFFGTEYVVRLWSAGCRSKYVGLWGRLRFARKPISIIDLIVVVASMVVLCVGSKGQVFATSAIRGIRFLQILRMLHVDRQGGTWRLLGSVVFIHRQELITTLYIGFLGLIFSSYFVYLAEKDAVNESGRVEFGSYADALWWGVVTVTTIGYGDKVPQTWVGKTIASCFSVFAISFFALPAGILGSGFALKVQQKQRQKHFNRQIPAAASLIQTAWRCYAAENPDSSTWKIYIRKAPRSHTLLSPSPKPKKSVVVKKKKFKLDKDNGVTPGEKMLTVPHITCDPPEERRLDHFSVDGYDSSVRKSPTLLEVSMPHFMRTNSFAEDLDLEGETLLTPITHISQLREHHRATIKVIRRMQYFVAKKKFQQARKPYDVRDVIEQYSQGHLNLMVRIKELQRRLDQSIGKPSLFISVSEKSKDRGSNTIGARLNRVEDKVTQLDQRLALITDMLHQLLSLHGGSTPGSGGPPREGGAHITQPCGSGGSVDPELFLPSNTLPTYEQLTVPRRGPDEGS
KCNQ1 act: potentiators or activators of KCNQ1 channel, primary screen, cell-based, thallium flux, high-throughput; Potassium voltage-gated channel subfamily KQT member 1 (Homo sapiens), P51787; CHO-K1 KCNQ1, thallium flux FluxOR fluorescence; active compounds read high; B-score at 10 µM; actives 0.35% (n = 310,000); AID 2648, 2010;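 active = fluorescence ratio B-score, a plate-corrected score, at least three library SD, with initial intensity B-score within 5 SD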
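Material: CHO-K1 cells stably expressing KCNQ1. Medium: assay buffer for compound exposure, DMSO matched across wells. Reagent: K+/Tl+ depolarizing stimulus. Compound dosing: single-concentration screen. Times: 37 °C overnight plating, 90-min dark dye load, 20-min compound pretreatment. Technique: FluxOR Tl+ flux fluorescence.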
Kir21 inh: inhibitors of mouse Kir2.1 inward-rectifier potassium channel; B-score at 10 µM; HEK293-Kir2.1, FluxOR thallium flux fluorescence; active compounds read low; actives 0.85% (n = 310,000);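 active = fluorescence ratio B-score at or below minus 3 SD of library scores, with starting-brightness B-score within 2 SD, cut at about -4.2 in these data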;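 note: channel flux triggered by added potassium and thallium sulfate stimulus; B-score of peak minus minimum fluorescence over baseline after thallium stimulus; more negative B-score means stronger Kir2.1 block with less thallium influx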
hERG rescue: hERG rescue from dofetilide block, primary screen, cell-based, CHO-hERG, FluxOR thallium flux, dofetilide IC70. Voltage-gated inwardly rectifying potassium channel KCNH2 (Homo sapiens), Q12809. dofetilide IC70 present. activation (rescue from dofetilide block), less the hit threshold, % at 10 µM. actives 0.51% (n = 310,000). AID 1511, 2009;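 active = activation above the mean of controls blocked by dofetilide plus 5 SD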;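 note: thallium influx through hERG after potassium depolarization seen as dye fluorescence rise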
KCNK3 block: human KCNK3 channel inhibitors, primary screen, CHO cells, FluxOR thallium flux, B-score | FluxOR fluorescence; active compounds read low | actives 0.84% (n = 340,000) | AID 602410, 2012 | Potassium channel subfamily K member 3 (Homo sapiens), O14649 | B-score at 10 µM;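 active = B-score under library mean minus 4 SD, starting fluorescence ratio at most library mean plus 5 SD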;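 note: more negative B-score means stronger inhibition of thallium flux through KCNK3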
KCNK9 inh: KCNK9 potassium channel inhibitors, primary screen, HEK293 cells, thallium flux; B-score at 10 µM; actives 1.2% (n = 310,000); FluxOR thallium flux fluorescence; active compounds read low;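 active = ratio B-score over 3 SD below the library mean, with starting fluorescence within 5 SD of its mean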;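 note: negative B-score means less thallium flux so channel inhibition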
KCNQ1 inh valid: KCNQ1 potassium channel inhibitors, confirmation, cell-based, Tl flux, duplicate; KCNQ1 cell line, FluxOR thallium flux fluorescence; actives 93% (n = 1,600); shares compounds with KCNQ1 inh; inhibition, % at 10 µM; AID 588353, 2011;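 active = primary screen active, with duplicate mean exceeding buffer control mean plus 3 SD of buffer wells, cut at about 28% in these data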;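 note: 0% = buffer control ratio and 100% = XE991 inhibitor control ratio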
CHO Tl flux: thallium flux effects in parental CHO cells, counter-screen for KCNQ1 inhibitor project, cell-based, Tl flux; shares compounds with KCNQ1 inh; parental CHO-K1, FluxOR thallium flux fluorescence ratio; active compounds read low; zero means no signal rise above baseline; fluorescence ratio (Tl flux) at 10 µM; actives 21% (n = 1,600); AID 588366, 2011;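 active = mean of duplicate thallium-flux fluorescence ratios in parental host cells more than 5 SD below the buffer control mean, cut at about 0.38 in these data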;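 note: ratio is peak minus minimum fluorescence divided by baseline fluorescence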
KCNQ1 ephys val: KCNQ1 channel inhibitors, confirmation, orthogonal assay, cell-based, automated electrophysiology | actives 20% (n = 490) | KCNQ1-CHO cells, automated patch clamp current | AID 624120, 2012 | shares compounds with KCNQ1 inh | calls only at 10 µM;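 active = KCNQ1 current drop exceeding 3 SD of negative control wells, seen in both duplicate runs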;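 note: steady state current during a 2 s step from -80 to +40 mV; negative values mean current inhibition and positive values mean potentiation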
KCNQ2 spec: KCNQ2 channel inhibition, selectivity assay for KCNQ1 inhibitor project, cell-based; shares compounds with KCNQ1 inh; KCNQ2 cells, FluxOR thallium flux fluorescence; inhibition, % at 10 µM; actives 71% (n = 1,600);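 active = mean percent inhibition of the KCNQ2 thallium signal more than 5 SD above the buffer-only control wells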;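 note: KCNQ2 expressed in CHO cells; 0% = buffer control wells and 100% = XE-991 inhibitor control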
KCNQ1 KCNE1 spec: KCNQ1/KCNE1 channel inhibition, selectivity assay for KCNQ1 inhibitor project, CHO-K1 cells, thallium flux, FluxOR; inhibition, % at 10 µM; actives 77% (n = 1,600); FluxOR thallium flux fluorescence; shares compounds with KCNQ1 inh;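 active = mean percent inhibition of duplicate wells above the buffer-only control mean plus 3 SD of those controls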;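 note: 0% = buffer only wells and 100% = XE-991 inhibitor control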
KCNK9 block conf: KCNK9 potassium channel inhibitors, confirmation, HEK293 cells, thallium flux, duplicate | inhibition, % at 10 µM | actives 43% (n = 4,900) | FluxOR thallium flux fluorescence | shares compounds with KCNK9 inh;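 active = thallium signal inhibited by more than 5 SD of the compound-free buffer control wells, on both duplicate plates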;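 note: 0% = assay buffer control wells without compound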
Kir21 sel: mouse Kir2.1 channel inhibition, confirmation, selectivity assay for KCNK9 modulator project, cell-based, HEK293, thallium flux | shares compounds with KCNK9 inh | Kir2.1 cells, FluxOR thallium flux fluorescence | inhibition, % at 10 µM | actives 4% (n = 4,900) | AID 492993, 2010;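 active = thallium signal drop more than 5 SD beyond the mean of the no-compound control wells, seen in both duplicate plates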;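 note: signal is fluorescence rise after thallium addition divided by baseline fluorescence; plate controls were assay buffer only for no effect and full block by chlorpromazine control for full effect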
HEK293 Tl ctr: thallium flux in non-induced HEK293 cells, confirmation, counter-screen for KCNK9 inhibitor project, cell-based, second counter screen, non-induced KCNK9-HEK293; FluxOR thallium flux; inhibition, % at 10 µM; shares compounds with KCNK9 inh; actives 40% (n = 4,900);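 active = thallium signal drop beyond 5 SD of the untreated control mean, on both duplicate plates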;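 note: plate controls were buffer only IC0 wells for no effect and SID17386958 at its maximal inhibitory level for full effect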
KCNK3 confirm: retest of human KCNK3 channel inhibitors, confirmation, CHO cells, FluxOR thallium flux, triplicate. actives 99% (n = 2,400). ratio percent of control, % at 10 µM. FluxOR fluorescence; 0% buffer, 100% carvedilol maximal block. shares compounds with KCNK3 block;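 active = ratio percent of control, averaged over triplicates, above buffer control mean plus 5 SD, cut at about 64% in these data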;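 note: ratio is the fluorescence rise from min to max over baseline after thallium stimulus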
KCNK3 uninduced: thallium flux inhibition in non-induced cells, primary screen, counter-screen for KCNK3 inhibitor project, cell-based, non-induced KCNK3 line, FluxOR thallium, triplicate; shares compounds with KCNK3 block; non-induced KCNK3 parental cells; active compounds read low; thallium flux ratio (lower = more inhibition) at 10 µM; actives 40% (n = 2,400); AID 651747, 2012;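 active = thallium flux ratio, averaged over three wells, more than 5 SD below the buffer control mean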;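 note: host cells are CHO cells without KCNK3 induction; ratio is peak minus trough fluorescence over baseline then normalized to buffer controls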
An asterisk follows results filed as active; i = inactive; x = no result given; + = active, no number. This is a sample that favours compounds with a hit; in the whole collection about 3.7% have one here.

SMILES	KCNQ1 inh	KCNQ1 act	Kir21 inh	hERG rescue	KCNK3 block	KCNK9 inh	KCNQ1 inh valid	CHO Tl flux	KCNQ2 spec	KCNQ1 KCNE1 spec	KCNK9 block conf	Kir21 sel	HEK293 Tl ctr	KCNK3 confirm	KCNK3 uninduced	others
CCOC(=O)c1sc2nc(CC(=O)OC)nc(N3CCN(c4ccccn4)CC3)c2c1C	8*	i	0.53	-7.9	i	i	112.0*	0.407	109.7%*	140.0%*	i	i	i	x	x	KCNQ1 ephys val=i
Cc1cccc(NS(=O)(=O)c2cccc(C(=O)NCC(c3ccc(F)cc3)N3CCOCC3)c2)c1 (centres undefined)	x	x	x	x	i	x	x	x	x	x	x	x	x	x	x
CCOc1cc(CNc2ccc3c(c2)CCC3)ccc1OC	i	i	0.01	-10.8	x	i	x	x	x	x	x	x	x	x	x
O=S(=O)(c1cccc2cccnc12)N1CCOCC1	i	i	0.53	-5.3	i	i	x	x	x	x	x	x	x	x	x
Cc1nc(N2CCN(c3ccccc3O)CC2)c2c(-c3ccccc3)csc2n1	18*	i	1.23	-11.6	-9.9*	i	54.5*	0.416	89.3%*	88.5%*	x	x	x	116.3*	0.111*
Cc1cccc(CC(=O)OCn2nnc3ccccc3c2=O)c1	i	i	0.17	-13.9	i	i	x	x	x	x	i	i	i	x	x
N/C(Cc1cccc2ccccc12)=N\OC(=O)COc1ccccc1	i	i	0.75	-8.3	i	i	x	x	x	x	x	x	x	x	x
O=C(OCCN1C(=O)c2cccc3c(N4CCOCC4)ccc(c23)C1=O)c1ccc(Cl)cc1	10*	i	-2.4	-18.6	i	i	+	0.0875*	i	i	x	x	x	x	x
COc1cc(NC(=O)CN2C(=O)COc3ccc(S(=O)(=O)N4CCCC4)cc32)cc(OC)c1	i	i	-0.02	-6.4	-11.4*	-11.4*	x	x	x	x	52.0%*	i	29.5%*	105.3*	i
Cc1c(C(=O)NCCSCc2cccc(C(F)(F)F)c2)cnn1-c1ccc(F)cc1	i	i	0.14	-13.1	i	i	x	x	x	x	x	x	x	x	x
CCn1c(=O)n(CC)c2cc(N3CCCC3)c(NC(=O)c3cc(Br)ccc3OC)cc21	9*	i	1.59	-26.7	x	-17.6*	161.5*	0.327*	122.7%*	+	72.0%*	i	i	x	x
COc1ccc(N2CCCn3c2nc2c3c(=O)n(CCc3ccccc3)c(=O)n2C)cc1	i	i	-0.68	-6.7	i	i	x	x	x	x	x	x	x	x	x
OC(CNC1CCCC1)COc1ccccc1Br (centres undefined)	i	i	-0.01	-2.7	i	i	x	x	x	x	x	x	x	x	x
CN(CCC1CCCCO1)C(=O)c1cc(COc2ccc(F)cc2F)on1 (centres undefined)	i	i	-0.39	-11.2	i	i	x	x	x	x	x	x	x	x	x
CCOC(=O)c1c(C)n(-c2ccc(C)cc2)c2ccc(O)c(CN(C)C)c12	6*	i	-3.42	-24.3	-9.8*	i	37.5*	0.484	i	i	x	x	x	117.0*	0.151*
CCN(CC)S(=O)(=O)c1ccc2oc(C(=O)NCC3COc4ccccc4O3)c(C)c2c1 (centres undefined)	8*	i	0.48	-14.7	i	i	96.5*	0.44	81.3%*	127.5%*	x	x	x	x	x	KCNQ1 ephys val=i
C=CCSc1nnc(C)c(/C=C/Nc2ccc(Cl)cc2)n1	8*	i	-1.05	-11.7	i	-10.6*	73.0*	0.335*	105.7%*	97.5%*	30.5%*	i	55.5%*	x	x
O=C(CSc1nc2ccccc2nc1N1CCCCC1)Nc1ccc(F)cc1	13*	i	0.13	-8.8	-9.77*	-6.86*	107.5*	0.408	96.7%*	158.5%*	x	x	x	137.0*	0.119*	KCNQ1 ephys val=i
Clc1ccc(C(c2nnnn2CCc2ccccc2)N2CCSCC2)cc1 (centres undefined)	7*	i	0.69	0.9	i	-14.1*	116.0*	0.419	105.7%*	82.0%*	56.0%*	i	45.5%*	x	x	KCNQ1 ephys val=i

Screening results as filed in PubChem BioAssay.
